From ChEMBL document CHEMBL3351317 (J Med Chem, 2014)

Legend:
[1] = Distribution coefficient, log D between 1-octonol and aqueous phosphate buffer at pH 7.4; assay type: physicochemical; settings: 1-octanol/aqueous phosphate buffer
Method in brief: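 logD measured as distribution between 1-octanol and aqueous phosphate buffer, pH 7.4.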

[2] = Intrinsic clearance in rat hepatocytes assessed per million cells; assay type: ADME, cell-based, Hepatocyte; settings: read-out: CLH

SMILES	logD [1]	hepatocyte CLint [2] [µL/min/1e6 cells]
C[C@@H]1CN(c2nnc(C(F)(F)F)o2)CCN1c1ncc(OCc2ccc(S(C)(=O)=O)cc2F)cn1	3	
C[C@@H]1CN(c2nnc(C(F)(F)F)o2)CCN1c1ncc(OCc2ccc(S(C)(=O)=O)cc2C#N)cn1	2.6	
C[C@@H]1CN(c2nnc(C(F)(F)F)o2)CCN1c1ncc(OCc2ccc(C#N)cc2C#N)cn1	2.8	
C[C@@H]1CN(c2nnc(C(F)(F)F)o2)CCN1c1ncc(OCc2ccc(S(C)(=O)=O)cc2)cn1	2.8	
C[C@@H]1CN(c2nnc(C(F)(F)F)o2)CCN1c1ncc(OCc2ccc(CS(C)(=O)=O)cc2)cn1	2.6	
C[C@@H]1CN(c2nnc(C(F)(F)F)o2)CCN1c1ncc(OCc2ccc(C#N)cc2F)cn1	3.8	
C[C@@H]1CN(c2nnc(C(F)(F)F)o2)CCN1c1ncc(OCc2ccc(-n3cnnn3)cc2F)cn1	3.6	
C[C@@H]1CN(c2nnc(C(F)(F)F)o2)CCN1c1ncc(OCc2ccc(CS(C)(=O)=O)cc2F)cn1	2.9	9
C[C@@H]1CN(c2nnc(C(F)(F)F)o2)CCN1c1ncc(OCc2ccc(OS(C)(=O)=O)cc2F)cn1	3.7	
C[C@@H]1CN(c2nnc(C(F)(F)F)o2)CCN1c1ncc(OCc2ccc(C[S+](C)[O-])cc2F)cn1 (some centres not stated)	2.6	53
